Measured values published in ChEMBL document CHEMBL1799933, “Discovery of a selective allosteric M1 receptor modulator with suitable development properties based on a quinolizidinone carboxylic acid scaffold” (J Med Chem, 2011).
Where a chain is given by its changes, count along the chain named. Calls of active or inactive are those of the source. The calls are words filed in the database; no cut-off is given here.

Tests used:
[1] = target: T1, Muscarinic acetylcholine receptor M1 (Homo sapiens) (UniProt P11229); test: Agonist activity at human muscarinic M1 receptor expressed in CHONFAT cells assessed as increase in calcium mobilization at 10 uM preincubated for 4 mins measured after 1 hr by FLIPR assay; type: functional, cell-based
T1 sequence (whole entry): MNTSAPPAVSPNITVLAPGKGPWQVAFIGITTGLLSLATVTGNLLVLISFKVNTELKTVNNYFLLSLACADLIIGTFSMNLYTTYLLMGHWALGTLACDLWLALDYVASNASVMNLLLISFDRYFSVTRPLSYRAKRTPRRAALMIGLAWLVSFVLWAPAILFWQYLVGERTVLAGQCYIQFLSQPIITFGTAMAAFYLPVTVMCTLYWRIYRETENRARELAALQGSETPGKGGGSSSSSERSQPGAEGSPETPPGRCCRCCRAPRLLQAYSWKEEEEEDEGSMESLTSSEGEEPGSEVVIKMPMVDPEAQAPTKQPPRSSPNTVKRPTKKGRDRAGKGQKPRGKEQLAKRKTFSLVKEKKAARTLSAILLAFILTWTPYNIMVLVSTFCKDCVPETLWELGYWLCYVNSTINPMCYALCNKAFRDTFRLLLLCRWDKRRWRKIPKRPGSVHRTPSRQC

[2] = target: Muscarinic acetylcholine receptor M3 (Homo sapiens) (UniProt P20309); test: Agonist activity at human muscarinic M3 receptor expressed in CHONFAT cells assessed as increase in acetylcholine-induced calcium mobilization at 10 uM preincubated for 4 mins measured after 1 hr by FLIPR assay; type: functional, cell-based
In short: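 CHO-NFAT cells expressing the named muscarinic receptor (human M1–M4; rhesus, dog or rat M1 in CHO-K1) were plated at 25,000 cells/well and grown overnight at 37 °C, 6% CO2. Cells were loaded with 1 μM Fluo-4AM for 1 h, washed, and preincubated 4 min with serially diluted compound (final DMSO 0.67%). They were then stimulated 4 min with an EC20 of ACh, and Ca2+ flux was read by FLIPR384.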

[3] = Plasma protein binding in human serum by equilibrium dialysis method; type: ADME, cell-free; settings: read-out: PPB (converted)
In short: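 Protein binding measured by equilibrium dialysis against rat or human serum.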

[4] = target: T1, Muscarinic acetylcholine receptor M1 (Homo sapiens); test: Positive allosteric modulation of human muscarinic M1 receptor expressed in CHONFAT cells assessed as potentiation of acetylcholine-induced calcium mobilization at 1 uM preincubated for 4 mins measured after 1 hr by FLIPR assay relative to control; type: functional, cell-based
In short: (§1)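 CHO-NFAT cells expressing human M1, 25,000 cells/well, grown overnight at 37 °C, 6% CO2. Washed in HBSS with 20 mM Hepes, 2.5 mM probenecid, 0.1% BSA, then loaded with 1 μM Fluo-4AM for 1 h at 37 °C. Compound preincubated 4 min (final DMSO 0.67%), then serially diluted ACh added for 4 min. Ca2+ flux read by FLIPR384; fold leftward shift of the ACh dose-response curve.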

[5] = Ratio of drug level in brain to plasma of Sprague-Dawley rat at 10 mg/kg, po; type: ADME, organism-based; design: dose 10 mg/kg, route oral; settings: read-out: BPR
In short: (§2)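 Rats dosed orally at 10 mpk. Plasma, brain and CSF sampled at 2 h and concentrations determined by bioanalysis.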

[6] = target: T1, Muscarinic acetylcholine receptor M1 (Homo sapiens); test: Positive allosteric modulation of human muscarinic M1 receptor expressed in CHONFAT cells assessed as potentiation of acetylcholine-induced calcium mobilization at 0.1 uM preincubated for 4 mins measured after 1 hr by FLIPR assay relative to control; type: functional, cell-based; in short: as §1
[7] = target: T2, Muscarinic acetylcholine receptor M1 (Mus musculus) (UniProt P12657); test: Agonist activity at mouse muscarinic M1 receptor expressed in CHOK1 cells assessed as potentiation of acetylcholine-induced calcium mobilization preincubated for 4 mins measured after 1 hr by FLIPR assay; type: functional, cell-based; settings: CHO-K1
T2 sequence (whole entry): T1 sequence (whole entry) with A5V, T254S, R320K, A337G, I413V
In short: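 CHO-NFAT cells (CHO-K1 background) expressing mouse M1, plated 25,000/well, grown overnight at 37 °C, 6% CO2. Cells washed in HBSS with 20 mM Hepes, 2.5 mM probenecid, 0.1% BSA, then loaded with 1 μM Fluo-4AM for 1 h at 37 °C. Compound (final 0.67% DMSO) preincubated 4 min, then stimulated 4 min with EC20 ACh. Ca2+ flux read on FLIPR384.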

[8] = Half life in dog at 3 mg/kg, po and 1 mg/kg, iv; type: ADME, organism-based, Canis lupus familiaris; settings: in vivo
In short: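 Dog PK, n = 2 animals. Given orally at 3 mg/kg and intravenously at 1 mg/kg. Interanimal variability under 20% for all values.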

[9] = Metabolic stability in rat NADPH-fortified hepatic microsomes assessed as oxidative metabolism; type: ADME, Liver
In short: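 Compound incubated with NADPH-fortified hepatic microsomes from rat, dog, monkey or human. Oxidative metabolism monitored.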

Plasma = test: Drug level in Sprague-Dawley rat plasma at 10 mg/kg, po; type: ADME, organism-based; design: dose 10 mg/kg, route oral; settings: in vivo; in short: as §2
Brain = test: Drug level Sprague-Dawley rat brain at 10 mg/kg, po; type: ADME, organism-based; design: dose 10 mg/kg, route oral; settings: in vivo, read-out: Drug uptake; in short: as §2
Mus musculus [10] = test: Antiamnesic activity against scopolamine-induced dementia in B6SJL mouse assessed as increase in freezing behavior at 10 mg/kg, ip after 24 hrs; type: functional, organism-based; design: dose 10 mg/kg
In short: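 Male B6SJL mice, 10 weeks old and naive (n = 12–16/group), were given compound IP in 5% beta-cyclodextrin and/or scopolamine 0.3 mg/kg in 0.9% saline 30 min before training. Training was 2 tone (3 kHz, 85 dB, 30 s)–footshock (0.5 mA, 1 s) pairings 2 min apart. Freezing in the same chamber was video-scored 24 h later.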

Mus musculus [11] = test: Antiamnesic activity against scopolamine-induced dementia in ip dosed B6SJL mouse assessed as increase in freezing behavior at 3 uM plasma concentration; type: functional, organism-based
[12] = Ratio of drug level in cerebrospinal fluid to fraction unbound level in plasma of Sprague-Dawley rat at 10 mg/kg, po; type: ADME, organism-based; design: dose 10 mg/kg, route oral; settings: in vivo
[13] = Half life in rhesus monkey; type: ADME, organism-based, Macaca mulatta; settings: in vivo
[14] = Half life in rat at 3 mg/kg, po and 1 mg/kg, iv; type: ADME, organism-based; settings: in vivo
In short: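 Rats (n = 2) dosed orally at 3 mg/kg and IV at 1 mg/kg. Interanimal variability under 20% for all values.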

Cerebrospinal fluid = test: Drug level in Sprague-Dawley rat cerebrospinal fluid at 10 mg/kg, po; type: ADME, organism-based; design: dose 10 mg/kg, route oral; settings: in vivo, read-out: Drug uptake; in short: as §2

Chain of Muscarinic acetylcholine receptor M3 (Homo sapiens) (P20309 whole entry, looked up): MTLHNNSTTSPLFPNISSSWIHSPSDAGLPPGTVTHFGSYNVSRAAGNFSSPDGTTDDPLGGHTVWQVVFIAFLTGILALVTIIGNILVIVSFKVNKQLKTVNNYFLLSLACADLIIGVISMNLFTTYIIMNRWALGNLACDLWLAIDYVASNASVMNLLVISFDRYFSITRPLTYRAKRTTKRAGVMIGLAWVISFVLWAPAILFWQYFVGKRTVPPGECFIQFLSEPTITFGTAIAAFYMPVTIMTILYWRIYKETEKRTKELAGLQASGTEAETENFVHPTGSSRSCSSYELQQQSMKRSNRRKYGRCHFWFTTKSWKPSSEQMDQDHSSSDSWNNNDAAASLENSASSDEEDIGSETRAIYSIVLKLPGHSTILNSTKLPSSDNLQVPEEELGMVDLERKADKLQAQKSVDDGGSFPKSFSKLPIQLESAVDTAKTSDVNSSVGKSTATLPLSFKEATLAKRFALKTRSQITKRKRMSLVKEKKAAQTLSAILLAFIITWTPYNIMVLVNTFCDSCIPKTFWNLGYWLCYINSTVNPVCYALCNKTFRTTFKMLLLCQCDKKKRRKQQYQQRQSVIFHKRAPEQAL

In the case of `N#CC1(c2ccccn2)CCN(Cc2cc(C(=O)O)c(=O)n3ccccc23)CC1` [MSD-M1PAM], the Activity [1] is reported as “Active”, the Activity [2] is reported as “inactive” and the fraction unbound [3] is reported as 0.291. It also gave a fold change (FC) [4] of 146, a Kp [5] of 0.23 and a fold change (FC) [6] of 3. The IP [7] was 69 nM, the half-life [8] was 4.4 h and the Stability [9] was “Stable”. The concentration (Plasma) was 1480 nM, the concentration (Brain) was 306 nM and the Activity (Mus musculus [10]) was “Active”. The Activity (Mus musculus [11]) was “Active”, the Ratio [12] was 0.3 and the half-life [13] was 3.6 h. For the same compound, the half-life [14] was 1.7 h and the concentration (Cerebrospinal fluid) was 135 nM.
